The source of these data is ChEMBL document CHEMBL5653631, “A Potent and Selective ULK1 Inhibitor Suppresses Autophagy and Sensitizes Cancer Cells to Nutrient Stress” (iScience, 2018).

Test [1] deals with T1, Aurora kinase A (Homo sapiens) (UniProt O14965).
T1 sequence (whole entry): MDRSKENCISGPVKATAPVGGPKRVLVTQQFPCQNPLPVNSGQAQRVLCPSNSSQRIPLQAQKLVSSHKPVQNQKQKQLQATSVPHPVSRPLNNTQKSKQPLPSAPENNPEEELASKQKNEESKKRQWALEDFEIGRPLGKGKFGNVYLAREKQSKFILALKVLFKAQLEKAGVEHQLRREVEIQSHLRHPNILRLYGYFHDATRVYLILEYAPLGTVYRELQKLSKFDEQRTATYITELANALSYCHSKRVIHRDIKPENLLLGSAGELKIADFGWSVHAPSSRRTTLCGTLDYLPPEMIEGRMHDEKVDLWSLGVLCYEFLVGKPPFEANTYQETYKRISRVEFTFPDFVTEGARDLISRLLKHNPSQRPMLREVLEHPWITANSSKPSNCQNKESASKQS
Nature of the test: Inhibition of human recombinant AurA at 40 nM related to control ULK1. Put shortly: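 Radiometric activity assays in a panel of 327 human recombinant kinases, each run in duplicate at one inhibitor concentration. Activity remaining is expressed as percent of vehicle control, and percent inhibition is calculated as 100% minus percent activity remaining.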

Test [2] has as its target Cyclin-dependent kinase 7 (Homo sapiens) (UniProt P50613). Briefly: Inhibition of human recombinant CDK7 at 40 nM in presence of ATP by radiometric assay relative to control.
The target in test [3] is SAFB-like transcription modulator (Homo sapiens) (UniProt Q9NWH9). Nature of the test: Inhibition of human recombinant MET at 40 nM related to control ULK1.
Sequence of SAFB-like transcription modulator (Homo sapiens) (Q9NWH9 whole entry): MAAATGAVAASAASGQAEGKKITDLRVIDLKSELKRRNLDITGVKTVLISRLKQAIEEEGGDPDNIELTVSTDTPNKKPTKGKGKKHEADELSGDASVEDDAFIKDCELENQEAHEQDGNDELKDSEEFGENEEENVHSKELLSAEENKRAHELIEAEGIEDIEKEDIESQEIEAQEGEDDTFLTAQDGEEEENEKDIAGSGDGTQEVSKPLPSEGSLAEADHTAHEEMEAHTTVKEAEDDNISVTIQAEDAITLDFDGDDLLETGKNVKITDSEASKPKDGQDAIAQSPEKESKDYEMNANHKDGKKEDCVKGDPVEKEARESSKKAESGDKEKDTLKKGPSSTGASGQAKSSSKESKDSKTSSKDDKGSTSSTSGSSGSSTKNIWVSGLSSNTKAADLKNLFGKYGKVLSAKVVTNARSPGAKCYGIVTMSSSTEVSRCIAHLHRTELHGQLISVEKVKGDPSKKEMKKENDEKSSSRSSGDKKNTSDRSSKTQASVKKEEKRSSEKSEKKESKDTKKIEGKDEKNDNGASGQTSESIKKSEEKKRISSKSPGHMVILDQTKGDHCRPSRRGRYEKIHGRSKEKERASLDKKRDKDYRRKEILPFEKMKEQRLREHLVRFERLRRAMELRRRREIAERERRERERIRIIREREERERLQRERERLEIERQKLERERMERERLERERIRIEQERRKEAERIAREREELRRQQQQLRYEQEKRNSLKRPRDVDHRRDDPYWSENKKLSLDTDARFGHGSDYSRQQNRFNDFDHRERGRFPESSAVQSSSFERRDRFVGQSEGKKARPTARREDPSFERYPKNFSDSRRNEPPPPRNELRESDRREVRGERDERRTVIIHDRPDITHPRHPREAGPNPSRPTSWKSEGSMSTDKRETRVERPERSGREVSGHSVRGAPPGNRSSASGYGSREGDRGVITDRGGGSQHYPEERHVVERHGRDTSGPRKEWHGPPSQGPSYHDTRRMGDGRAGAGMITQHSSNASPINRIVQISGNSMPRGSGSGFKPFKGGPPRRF
Test [4] deals with T2, Protein kinase C zeta type (Homo sapiens) (UniProt Q05513).
T2 sequence (whole entry): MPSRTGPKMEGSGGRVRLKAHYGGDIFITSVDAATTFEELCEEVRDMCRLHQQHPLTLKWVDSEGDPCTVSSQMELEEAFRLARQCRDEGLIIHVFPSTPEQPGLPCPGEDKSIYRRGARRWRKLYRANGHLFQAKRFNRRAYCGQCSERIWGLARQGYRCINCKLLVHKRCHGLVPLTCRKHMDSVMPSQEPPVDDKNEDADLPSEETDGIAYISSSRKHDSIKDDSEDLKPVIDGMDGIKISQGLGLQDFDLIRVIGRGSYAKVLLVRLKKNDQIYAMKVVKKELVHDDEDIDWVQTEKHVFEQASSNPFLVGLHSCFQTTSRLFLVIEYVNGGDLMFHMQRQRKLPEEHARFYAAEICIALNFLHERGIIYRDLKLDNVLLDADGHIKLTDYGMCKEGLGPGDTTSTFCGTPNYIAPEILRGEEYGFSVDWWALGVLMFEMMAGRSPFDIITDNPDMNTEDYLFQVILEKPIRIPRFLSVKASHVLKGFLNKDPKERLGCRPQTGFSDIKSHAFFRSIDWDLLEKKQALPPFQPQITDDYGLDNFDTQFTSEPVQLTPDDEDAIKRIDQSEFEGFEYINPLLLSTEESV
Nature of the test: Inhibition of human recombinant PKCz at 40 nM in presence of ATP by radiometric assay relative to control.

The species entered for test [5] is Homo sapiens. Nature of the test: Inhibition of human recombinant p70S6K at 500 nM in presence of ATP by radiometric assay relative to control.
The target of test [6] is Tyrosine-protein kinase Lyn (Homo sapiens) (UniProt P07948). Briefly: Inhibition of human recombinant LYN at 500 nM related to control ULK1.
Sequence of Tyrosine-protein kinase Lyn (Homo sapiens) (P07948 2-512 limits assumed): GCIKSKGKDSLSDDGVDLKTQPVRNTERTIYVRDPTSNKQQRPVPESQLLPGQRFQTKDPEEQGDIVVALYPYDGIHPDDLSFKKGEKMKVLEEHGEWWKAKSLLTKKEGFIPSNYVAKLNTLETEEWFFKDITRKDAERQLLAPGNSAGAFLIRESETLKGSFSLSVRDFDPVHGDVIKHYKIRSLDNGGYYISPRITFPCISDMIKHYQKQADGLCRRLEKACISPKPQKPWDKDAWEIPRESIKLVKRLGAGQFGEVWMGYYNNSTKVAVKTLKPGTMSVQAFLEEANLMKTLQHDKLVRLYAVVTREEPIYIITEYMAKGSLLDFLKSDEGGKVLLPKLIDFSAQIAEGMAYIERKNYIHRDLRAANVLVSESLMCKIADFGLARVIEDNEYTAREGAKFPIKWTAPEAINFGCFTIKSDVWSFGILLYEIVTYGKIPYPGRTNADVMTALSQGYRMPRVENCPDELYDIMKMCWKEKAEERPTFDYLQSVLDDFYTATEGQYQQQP
The target of test [7] is Tyrosine-protein kinase JAK2 (Homo sapiens) (UniProt O60674). Briefly: Inhibition of human recombinant JAK2 at 500 nM related to control ULK1.
Sequence of Tyrosine-protein kinase JAK2 (Homo sapiens) (O60674 whole entry): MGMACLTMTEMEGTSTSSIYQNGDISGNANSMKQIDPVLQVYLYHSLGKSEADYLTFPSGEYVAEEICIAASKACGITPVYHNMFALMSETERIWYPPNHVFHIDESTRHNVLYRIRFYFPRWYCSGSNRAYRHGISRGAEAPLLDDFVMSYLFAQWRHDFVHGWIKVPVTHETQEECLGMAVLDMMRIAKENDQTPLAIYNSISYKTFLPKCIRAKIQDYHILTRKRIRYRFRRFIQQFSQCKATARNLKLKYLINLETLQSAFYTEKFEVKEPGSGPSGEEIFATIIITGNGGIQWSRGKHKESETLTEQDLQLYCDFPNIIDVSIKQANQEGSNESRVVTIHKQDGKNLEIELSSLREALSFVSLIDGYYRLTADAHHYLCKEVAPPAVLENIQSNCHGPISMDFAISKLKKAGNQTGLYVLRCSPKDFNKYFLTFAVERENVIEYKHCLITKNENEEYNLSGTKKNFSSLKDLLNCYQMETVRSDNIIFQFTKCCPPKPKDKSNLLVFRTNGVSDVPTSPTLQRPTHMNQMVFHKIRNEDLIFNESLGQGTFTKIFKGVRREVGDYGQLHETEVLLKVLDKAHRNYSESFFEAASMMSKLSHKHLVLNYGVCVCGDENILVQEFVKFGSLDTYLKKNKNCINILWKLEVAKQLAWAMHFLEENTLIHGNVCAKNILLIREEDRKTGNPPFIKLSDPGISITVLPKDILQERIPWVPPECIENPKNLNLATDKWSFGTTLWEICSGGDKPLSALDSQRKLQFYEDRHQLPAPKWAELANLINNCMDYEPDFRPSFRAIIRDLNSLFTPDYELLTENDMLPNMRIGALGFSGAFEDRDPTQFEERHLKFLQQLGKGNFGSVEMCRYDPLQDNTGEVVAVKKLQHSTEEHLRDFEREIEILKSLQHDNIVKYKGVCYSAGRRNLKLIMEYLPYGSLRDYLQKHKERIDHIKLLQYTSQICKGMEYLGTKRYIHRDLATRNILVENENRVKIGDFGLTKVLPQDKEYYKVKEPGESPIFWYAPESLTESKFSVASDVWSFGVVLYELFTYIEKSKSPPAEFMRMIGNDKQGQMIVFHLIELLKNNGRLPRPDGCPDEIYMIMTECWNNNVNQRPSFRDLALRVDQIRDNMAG
The target of test [8] is T3, Myotonin-protein kinase (Homo sapiens) (UniProt Q09013).
T3 sequence (whole entry): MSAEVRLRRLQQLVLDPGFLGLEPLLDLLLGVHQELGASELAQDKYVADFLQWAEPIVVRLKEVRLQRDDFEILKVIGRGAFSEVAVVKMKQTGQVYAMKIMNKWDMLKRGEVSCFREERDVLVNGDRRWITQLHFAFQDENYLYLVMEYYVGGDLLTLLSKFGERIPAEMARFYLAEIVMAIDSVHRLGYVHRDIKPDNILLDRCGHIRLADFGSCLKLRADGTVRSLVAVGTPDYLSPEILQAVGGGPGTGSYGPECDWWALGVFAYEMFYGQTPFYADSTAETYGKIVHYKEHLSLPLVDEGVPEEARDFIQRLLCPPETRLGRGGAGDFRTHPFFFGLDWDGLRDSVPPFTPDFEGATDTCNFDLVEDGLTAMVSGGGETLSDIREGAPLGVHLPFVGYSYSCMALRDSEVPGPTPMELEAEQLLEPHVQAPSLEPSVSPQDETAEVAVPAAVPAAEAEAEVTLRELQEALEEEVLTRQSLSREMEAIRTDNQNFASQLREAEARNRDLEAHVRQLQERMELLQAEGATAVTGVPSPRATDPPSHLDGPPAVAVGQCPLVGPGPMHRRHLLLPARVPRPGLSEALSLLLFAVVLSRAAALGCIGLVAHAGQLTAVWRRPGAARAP
Nature of the test: Inhibition of human recombinant DMPK1 at 15 nM in presence of ATP by radiometric assay relative to control.

Sequence of Cyclin-dependent kinase 7 (Homo sapiens) (P50613 whole entry): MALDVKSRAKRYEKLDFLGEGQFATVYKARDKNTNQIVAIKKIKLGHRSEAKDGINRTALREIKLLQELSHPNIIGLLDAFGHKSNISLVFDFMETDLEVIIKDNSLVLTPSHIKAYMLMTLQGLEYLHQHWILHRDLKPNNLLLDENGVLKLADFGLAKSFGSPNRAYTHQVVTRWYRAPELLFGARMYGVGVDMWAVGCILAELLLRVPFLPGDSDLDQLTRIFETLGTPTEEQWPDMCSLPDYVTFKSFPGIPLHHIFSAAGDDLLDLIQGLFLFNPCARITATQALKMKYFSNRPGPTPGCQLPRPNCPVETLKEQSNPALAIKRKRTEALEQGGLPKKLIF

Take `O=C(N[C@@H](C1CC1)C(F)(F)F)c1cc(-c2cnn3cc(-c4ccc(F)cc4)cnc23)cs1`: the results for the fold change (FC) in test [1] and in test [3] were 0.3 and 0.22, respectively. For the same compound, the inhibition was 23% in test [2] and 0% in test [4].

In the case of `CNC(=O)c1ccccc1Oc1nc(Nc2cc(OC)c(OC)c(OC)c2)ncc1Br`, in test [5], the inhibition amounted to 0%. The fold change (FC) in test [6] worked out at 0.41; in test [7], 1.05.

In the case of `CC(C)[C@H](NC(=O)c1cc(-c2cnn3cc(-c4ccc(OCCN5CCCCC5)cc4)cnc23)cs1)C(F)(F)F`, the inhibition in test [8] amounted to 0%.
